This is an account of results in paper PMC3624906 (The Biochemical journal, 2012).

For orientation: Kd means the free concentration of one partner at which half of the binding sites on the other are occupied at equilibrium, for simple one-to-one binding. A higher Kd goes with weaker binding. A word on the IC50: it is the midpoint of a concentration-inhibition curve. Read a low IC50 as greater potency.

In one assay the target is GST-MIM-S1 (murine) (UniProt Q8R1S4). Briefly: pull-down.
The target in assay [1] is T1, MIM-Myc (murine, UniProt Q8R1S4 1-759).
T1 sequence (looked up): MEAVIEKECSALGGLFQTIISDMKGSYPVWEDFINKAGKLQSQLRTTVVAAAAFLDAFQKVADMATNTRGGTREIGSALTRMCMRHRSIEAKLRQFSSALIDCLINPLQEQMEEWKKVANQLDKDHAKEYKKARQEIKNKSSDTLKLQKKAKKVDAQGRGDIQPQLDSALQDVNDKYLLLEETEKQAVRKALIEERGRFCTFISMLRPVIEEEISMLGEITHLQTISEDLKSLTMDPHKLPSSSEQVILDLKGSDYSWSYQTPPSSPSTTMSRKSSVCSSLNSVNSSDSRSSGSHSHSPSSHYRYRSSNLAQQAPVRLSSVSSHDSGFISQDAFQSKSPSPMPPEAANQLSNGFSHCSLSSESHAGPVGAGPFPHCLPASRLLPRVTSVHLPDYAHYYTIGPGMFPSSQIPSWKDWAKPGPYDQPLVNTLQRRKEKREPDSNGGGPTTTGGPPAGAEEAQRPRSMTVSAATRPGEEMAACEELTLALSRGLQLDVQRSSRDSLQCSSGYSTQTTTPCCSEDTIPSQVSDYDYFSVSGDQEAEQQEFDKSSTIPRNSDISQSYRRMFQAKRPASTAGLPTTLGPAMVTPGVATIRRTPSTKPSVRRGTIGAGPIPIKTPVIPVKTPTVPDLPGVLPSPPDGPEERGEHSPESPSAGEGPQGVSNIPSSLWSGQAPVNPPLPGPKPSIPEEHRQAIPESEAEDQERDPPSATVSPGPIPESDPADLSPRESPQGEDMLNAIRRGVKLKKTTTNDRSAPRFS
Briefly: pull-down.

The target in a further assay is T2, MIM-GFP (murine, UniProt Q8R1S4 1-759).
T2 sequence (looked up): T1 sequence (looked up)
Put plainly: co-IP.

The subject of a further assay is MIM-I-BAR-Myc. Put plainly: Pull-down of cell lysates with GST-MIM-S1/-S2, unbound MIM by Western blot. It counts as binding, murine. Particulars: GST-tagged recombinant peptide, Western blot anti-Myc, in words. Summed up: (§1)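 GST-tagged test peptide made in DH5α (0.5 mM IPTG added at OD600 0.3–0.4, then 90 min). It was captured on glutathione Sepharose 4B (2 h, 4°C) and washed in PBS. 293T cells were transfected with the Myc-tagged MIM construct and lysed 48 h later. Lysates were precipitated with the bead-bound peptide at varying concentrations. Supernatant (unbound MIM) and washed pellets were analysed by SDS-PAGE/anti-Myc Western blot with chemiluminescence.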
On the technique in general: In western blotting, separated proteins are transferred to a membrane and probed.

Assay [2] concerns MIM-Myc. The assay is described as above. The class given is binding, murine. Particulars: GST-tagged recombinant peptide, Western blot anti-Myc, in words. The method in brief: as §1
Assay [3] has as its target T1, MIM-Myc. Briefly: co-IP.

In the assay with GST-MIM-S1 (murine), MIM-I-BAR-Myc (domain or fragment) registered a Kd of 0.065 µM.

B1: GST-MIM-S1 (domain or fragment, murine, UniProt Q8R1S4 18-89, looked up)
chain: TIISDMKGSYPVWEDFINKAGKLQSQLRTTVVAAAAFLDAFQKVADMATNTRGGTREIGSALTRMCMRHRSI
B1 came in with a Kd in the assay with MIM-Myc [1] of 0.11 µM. The molecule further returned an IC50 in the assay with MIM-GFP of 0.213 µM.

B2: GST-MIM-S1: recombinant GST-tagged form of peptide MIM-S1 (protein)
chain: B1 chain
modifications: left off: GST, end not stated, kept
B2: in the assay with MIM-I-BAR-Myc, the “pull-down of MIM-I-BAR-Myc from 293T lysates” value was “able to precipitate effectively”. In addition, the “pull-down of MIM-Myc from 293T lysates” value in the assay on MIM-Myc [2] is reported as “able to precipitate effectively”. On to AFQKVADMATNTRGGTREIGSALTRMCMRHRSI [MIM-S3], for which 0.14 µM corresponded to half-maximal inhibition in the assay with MIM-Myc [3] (IC50).
